Test results: ChEMBL document CHEMBL1157090, “Diarylheptanoid from Pleuranthodium racemigerum with in vitro prostaglandin E(2) inhibitory and cytotoxic activity” (J Nat Prod, 2010)

Tests used:
[1] = Cytotoxicity against mouse P388D1 cells after 24 hrs by ATPLite assay; assay type: functional, cell-based; conditions: P388D1, 24 h
How it was run: (§1)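 Cells grown in appropriate medium were exposed to test compounds at five concentrations for 24 h (5% CO2). Viability was read as cellular ATP by ATPLite luciferase luminescence and quantified against an ATP standard curve. Samples were run in triplicate, and IC50 was calculated from the concentration series.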

[2] = test system: MCF7; test: Cytotoxicity against human MCF7 cells after 24 hrs by ATPLite assay; assay type: functional, cell-based; conditions: MCF7, 24 h; how it was run: as §1
[3] = test system: NIH3T3; test: Inhibition of PGE2 production in calcium ionophore […] stimulated mouse 3T3 cells after 3 hrs; assay type: functional, cell-based; conditions: NIH3T3, 3 h
How it was run: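 3T3 cells in DMEM with 10% FBS were seeded at 2 × 10^5 cells/mL, held ~20 h at 37 °C and 5% CO2, then given test substance (DMSO stock, 10 mg/mL) for 3 h. […] (5 mM DMSO stock) was added for 20 min. Supernatant PGE2 was measured by EIA, in triplicate, as % inhibition versus solvent-treated stimulated cells.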

[4] = test system: NIH3T3; test: Cytotoxicity against mouse 3T3 cells after 3 hrs by ATPLite assay; assay type: cell-based; conditions: NIH3T3, 3 h
[5] = test system: HepG2; test: Cytotoxicity against human HepG2 cells after 24 hrs by ATPLite assay; assay type: functional, cell-based; conditions: HepG2, 24 h; how it was run: as §1
[6] = test system: PC-3; test: Cytotoxicity against human PC3 cells after 24 hrs by ATPLite assay; assay type: functional, cell-based; conditions: PC-3, 24 h; how it was run: as §1
[7] = test system: Caco-2; test: Cytotoxicity against human Caco-2 cells after 24 hrs by ATPLite assay; assay type: functional, cell-based; conditions: Caco-2, 24 h; how it was run: as §1

Row | SMILES | IC50 [1] | IC50 [2] | IC50 [3] | IC50 [4] | IC50 [5] | IC50 [6] | IC50 [7]
1 | COc1ccc(C/C=C/CCCCc2ccc(O)cc2)cc1 | 117 µM | 56.9 µM | 34 µM | 52.8 µM | 40.6 µM | 23.6 µM | 44.8 µM
2 | COc1cc(/C=C/C(=O)CC(=O)/C=C/c2ccc(O)c(OC)c2)ccc1O [CURCUMIN] | 75.7 µM | 51.5 µM |  |  | 43.8 µM | 22.7 µM | 48.6 µM
